Reference: ChEMBL document CHEMBL1629636, “In vitro susceptibility of Borrelia spielmanii to antimicrobial agents commonly used for treatment of Lyme disease” (2009)

Legend:
Assay type in all cases: functional
Staphylococcus aureus = experiment: Antimicrobial activity against Staphylococcus aureus ATCC 29213 after 72 hrs by colorimetric assay; conditions: ATCC 29213, 72 h
How it was run: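 Quality-control MIC followed the CLSI method with two changes: BSK medium was used, and the antibiotic-medium preparation was preincubated for 48 h before testing. Tests were run on three different days, and the MIC reported is the median of the three.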

Borrelia garinii [1] = experiment: Antimicrobial activity against Borrelia garinii isolate M2094 after 72 hrs by colorimetric assay; conditions: Borreliella garinii, isolate M2094, 72 h
How it was run: (§1)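 Tested in microtiter trays preloaded with lyophilized antibiotics; clinical isolates were low-passage (10 to 20 passages). MIC was read by colorimetric assay after 72 h. MBC was defined as 100% killing in liquid medium at 72 h: aliquots from vials showing no growth were diluted 1:1,000 in BSK and checked for regrowth after 3 weeks of subculture. Values are medians of three independent experiments on separate days.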

Borrelia spielmanii [2] = experiment: Antimicrobial activity against Borrelia spielmanii isolate PHap after 72 hrs by colorimetric assay; conditions: Borreliella spielmanii; how it was run: as §1
Borrelia spielmanii [3] = experiment: Antimicrobial activity against Borrelia spielmanii isolate PJes after 72 hrs by colorimetric assay; conditions: Borreliella spielmanii; how it was run: as §1
Borrelia afzelii [4] = experiment: Antimicrobial activity against Borrelia afzelii isolate FEM1 after 72 hrs by colorimetric assay; conditions: Borreliella afzelii, isolate FEM1, 72 h; how it was run: as §1
[5] = Antimicrobial activity against Borrelia burgdorferi B31 after 72 hrs by colorimetric assay; conditions: Borreliella burgdorferi; how it was run: as §1
Borrelia spielmanii [6] = experiment: Antimicrobial activity against Borrelia spielmanii isolate TIsar2 after 72 hrs by colorimetric assay; conditions: Borreliella spielmanii, isolate TIsar2, 72 h; how it was run: as §1
Borrelia spielmanii [7] = experiment: Antimicrobial activity against Borrelia spielmanii isolate PC-Eq17 after 72 hrs by colorimetric assay; conditions: Borreliella spielmanii, isolate PC-Eq17, 72 h; how it was run: as §1
Borrelia spielmanii [8] = experiment: Antimicrobial activity against Borrelia spielmanii isolate PSig2 after 72 hrs by colorimetric assay; conditions: Borreliella spielmanii, isolate PSig2, 72 h; how it was run: as §1
Borrelia spielmanii [9] = experiment: Antimicrobial activity against Borrelia spielmanii isolate TIsar3 after 72 hrs by colorimetric assay; conditions: Borreliella spielmanii, isolate TIsar3, 72 h; how it was run: as §1
[10] = Antimicrobial activity against Borrelia spielmanii A14S after 72 hrs by colorimetric assay; conditions: Borreliella spielmanii
How it was run: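 Low-passage isolates (10 to 20 passages) grown in BSK medium were tested in microtiter trays precoated with lyophilized antimicrobials. MIC was read colorimetrically after 72 h. Independent experiments were run on three different days, and the MIC reported is the median of the three.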

Borrelia spielmanii [11] = experiment: Antimicrobial activity against Borrelia spielmanii isolate PMai after 72 hrs by colorimetric assay; conditions: Borreliella spielmanii; how it was run: as §1
Borrelia garinii [12] = experiment: Antimicrobial activity against Borrelia garinii isolate G1 after 72 hrs by colorimetric assay; conditions: Borreliella garinii, isolate G1, 72 h; how it was run: as §1
Borrelia = experiment: Antimicrobial activity against Borrelia clinical isolate after 72 hrs by colorimetric assay; conditions: for MIC90: Borrelia, 72 h; how it was run: as §1
Borrelia afzelii [13] = experiment: Antimicrobial activity against Borrelia afzelii isolate G600 after 72 hrs by colorimetric assay; conditions: Borreliella afzelii, isolate G600, 72 h; how it was run: as §1
Borrelia spielmanii [14] = experiment: Antimicrobial activity against Borrelia spielmanii isolate PAnz after 72 hrs by colorimetric assay; conditions: Borreliella spielmanii; how it was run: as §1
Borrelia spielmanii [15] = experiment: Antimicrobial activity against Borrelia spielmanii isolate PMew after 72 hrs by colorimetric assay; conditions: Borreliella spielmanii; how it was run: as §1
Borrelia garinii [16] = experiment: Antimicrobial activity against Borrelia garinii isolate PSth after 72 hrs by colorimetric assay; conditions: Borreliella garinii; how it was run: as §1
Borrelia burgdorferi = experiment: Antimicrobial activity against Borrelia burgdorferi isolate LW2 after 72 hrs by colorimetric assay; conditions: Borreliella burgdorferi, isolate LW2, 72 h; how it was run: as §1
Borrelia afzelii [17] = experiment: Antimicrobial activity against Borrelia afzelii isolate G1039 after 72 hrs by colorimetric assay; conditions: Borreliella afzelii, isolate G1039, 72 h; how it was run: as §1

CC1(C)S[C@@H]2[C@H](NC(=O)[C@H](N)c3ccc(O)cc3)C(=O)N2[C@H]1C(=O)O [AMOXICILLIN]
0.5 µg/mL: MIC [5] | MIC (Borrelia spielmanii [7]) | MIC (Borrelia spielmanii [8]) | MIC (Borrelia afzelii [17])
≤ 0.125 µg/mL: MIC (Borrelia spielmanii [6]) | MIC (Borrelia garinii [12])
8 µg/mL: MBC (Borrelia spielmanii [11]) | MBC (Borrelia garinii [16]) | MBC (Borrelia afzelii [17])
2 µg/mL: MIC (Staphylococcus aureus) | MIC (Borrelia spielmanii [2]) | MIC (Borrelia spielmanii [9]) | MIC (Borrelia spielmanii [11]) | MIC90 (Borrelia)
4 µg/mL: MBC (Borrelia afzelii [4]) | MIC (Borrelia afzelii [4]) | MBC (Borrelia spielmanii [9]) | MBC (Borrelia afzelii [13]) | MBC (Borrelia burgdorferi)
> 16 µg/mL: MBC (Borrelia spielmanii [2]) | MBC (Borrelia spielmanii [7]) | MBC (Borrelia spielmanii [15])
0.125 µg/mL: MIC (Borrelia garinii [16])
>16 µg/mL: MBC90 (Borrelia)
0.25 µg/mL: MIC (Borrelia garinii [1]) | MIC (Borrelia spielmanii [3]) | MIC [10] | MIC (Borrelia spielmanii [14])
1 µg/mL: MIC (Borrelia afzelii [13]) | MIC (Borrelia spielmanii [15]) | MIC (Borrelia burgdorferi)
16 µg/mL: MBC (Borrelia garinii [1]) | MBC (Borrelia spielmanii [3]) | MBC [5] | MBC (Borrelia spielmanii [6]) | MBC (Borrelia spielmanii [8]) | MBC [10] | MBC (Borrelia garinii [12]) | MBC (Borrelia spielmanii [14])

CO/N=C(\C(=O)N[C@@H]1C(=O)N2C(C(=O)O)=C(COC(N)=O)CS[C@H]12)c1ccco1 [CEFUROXIME]
2 µg/mL: MIC (Staphylococcus aureus) | MBC (Borrelia spielmanii [6])
0.25 µg/mL: MIC (Borrelia spielmanii [2]) | MIC90 (Borrelia) | MIC (Borrelia afzelii [13])
0.5 µg/mL: MIC (Borrelia afzelii [4]) | MIC (Borrelia spielmanii [9])
4 µg/mL: MBC (Borrelia spielmanii [9]) | MBC (Borrelia afzelii [13])
8 µg/mL: MBC (Borrelia spielmanii [3]) | MBC (Borrelia spielmanii [8]) | MBC [10] | MBC (Borrelia spielmanii [11]) | MBC (Borrelia burgdorferi) | MBC (Borrelia afzelii [17])
>8 µg/mL: MBC90 (Borrelia)
0.125 µg/mL: MIC (Borrelia garinii [1]) | MIC (Borrelia spielmanii [3]) | MIC [5] | MIC (Borrelia spielmanii [6]) | MIC (Borrelia spielmanii [7]) | MIC (Borrelia spielmanii [8]) | MIC [10] | MIC (Borrelia spielmanii [11]) | MIC (Borrelia garinii [12]) | MIC (Borrelia spielmanii [14]) | MIC (Borrelia spielmanii [15]) | MIC (Borrelia garinii [16]) | MIC (Borrelia burgdorferi) | MIC (Borrelia afzelii [17])
> 8 µg/mL: MBC (Borrelia garinii [1]) | MBC (Borrelia spielmanii [2]) | MBC (Borrelia afzelii [4]) | MBC [5] | MBC (Borrelia spielmanii [7]) | MBC (Borrelia garinii [12]) | MBC (Borrelia spielmanii [14]) | MBC (Borrelia spielmanii [15]) | MBC (Borrelia garinii [16])

CC[C@H]1OC(=O)[C@H](C)[C@@H](O[C@H]2C[C@@](C)(OC)[C@@H](O)[C@H](C)O2)[C@H](C)[C@@H](O[C@@H]2O[C@H](C)C[C@H](N(C)C)[C@H]2O)[C@](C)(OC)C[C@@H](C)C(=O)[C@H](C)[C@@H](O)[C@]1(C)O [CLARITHROMYCIN]
0.0039 µg/mL: MIC (Borrelia garinii [1]) | MIC (Borrelia spielmanii [3]) | MIC (Borrelia afzelii [4]) | MIC [10] | MIC (Borrelia burgdorferi) | MIC (Borrelia afzelii [17])
0.0019 µg/mL: MIC (Borrelia spielmanii [2]) | MIC (Borrelia spielmanii [7]) | MIC (Borrelia spielmanii [8]) | MIC (Borrelia spielmanii [11]) | MIC (Borrelia garinii [12]) | MIC (Borrelia spielmanii [14])
1 µg/mL: MBC (Borrelia garinii [1]) | MBC (Borrelia afzelii [4]) | MBC (Borrelia spielmanii [7]) | MBC (Borrelia spielmanii [8]) | MBC (Borrelia spielmanii [9]) | MBC [10] | MBC (Borrelia garinii [12]) | MBC90 (Borrelia) | MBC (Borrelia spielmanii [14]) | MBC (Borrelia spielmanii [15]) | MBC (Borrelia afzelii [17])
0.063 µg/mL: MIC (Staphylococcus aureus)
2 µg/mL: MBC [5] | MBC (Borrelia garinii [16])
0.5 µg/mL: MBC (Borrelia spielmanii [2]) | MBC (Borrelia spielmanii [3]) | MBC (Borrelia spielmanii [6]) | MBC (Borrelia spielmanii [11]) | MBC (Borrelia afzelii [13])
4 µg/mL: MBC (Borrelia burgdorferi)
0.0079 µg/mL: MIC [5] | MIC (Borrelia spielmanii [6]) | MIC (Borrelia spielmanii [9]) | MIC90 (Borrelia) | MIC (Borrelia afzelii [13]) | MIC (Borrelia spielmanii [15]) | MIC (Borrelia garinii [16])

C[C@H]1c2cccc(O)c2C(=O)C2=C(O)[C@]3(O)C(=O)C(C(N)=O)=C(O)[C@@H](N(C)C)[C@@H]3[C@@H](O)[C@@H]21.O [DOXYCYCLINE]
0.25 µg/mL: MIC (Staphylococcus aureus) | MIC (Borrelia garinii [1]) | MIC [5] | MIC (Borrelia spielmanii [6]) | MIC90 (Borrelia) | MIC (Borrelia afzelii [13]) | MIC (Borrelia garinii [16])
32 µg/mL: MBC (Borrelia garinii [16]) | MBC (Borrelia burgdorferi)
16 µg/mL: MBC (Borrelia garinii [1]) | MBC (Borrelia spielmanii [2]) | MBC [5] | MBC (Borrelia spielmanii [6]) | MBC (Borrelia spielmanii [7]) | MBC [10] | MBC (Borrelia garinii [12]) | MBC90 (Borrelia) | MBC (Borrelia spielmanii [15])
4 µg/mL: MBC (Borrelia afzelii [4]) | MBC (Borrelia afzelii [17])
0.125 µg/mL: MIC (Borrelia spielmanii [3]) | MIC (Borrelia afzelii [4]) | MIC (Borrelia spielmanii [7]) | MIC (Borrelia spielmanii [8]) | MIC (Borrelia spielmanii [9]) | MIC [10] | MIC (Borrelia spielmanii [11]) | MIC (Borrelia garinii [12]) | MIC (Borrelia burgdorferi) | MIC (Borrelia afzelii [17])
0.0625 µg/mL: MIC (Borrelia spielmanii [2]) | MIC (Borrelia spielmanii [14])
2 µg/mL: MBC (Borrelia afzelii [13])
0.5 µg/mL: MIC (Borrelia spielmanii [15])
8 µg/mL: MBC (Borrelia spielmanii [3]) | MBC (Borrelia spielmanii [8]) | MBC (Borrelia spielmanii [9]) | MBC (Borrelia spielmanii [11]) | MBC (Borrelia spielmanii [14])
